One test concerns HL-60. The experiment in a line: Cytotoxicity against human HL60 cells after 48 hrs by MTT assay. In kind it is functional, cell-based. The note with it: HL-60, 48 h. Summed up:
(§1)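 Log-phase tumour cells grown in RPMI-1640 with 10% FBS, penicillin/streptomycin and 1% L-glutamine at 37 °C, 5% CO2. Cells treated with vehicle or a range of concentrations for 48 h. Growth measured by MTT reduction, absorbance at 570 nm. IC50 is the concentration giving 50% proliferation inhibition, from 3 independent experiments.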

The nature of test [1]: Cytotoxicity against human H460 cells after 48 hrs by MTT assay. The class given is functional, cell-based. The note with it: NCI-H460, 48 h. Put shortly:
as §1

The next test relates to A498. The test is described as follows: Cytotoxicity against human A498 cells after 48 hrs by MTT assay. The note with it: A498, 48 h. In kind it is functional, cell-based. Put shortly:
as §1

A further test relates to MCF7. The experiment in a line: Cytotoxicity against human MCF7 cells after 48 hrs by MTT assay. In kind it is functional, cell-based. The conditions noted are these: MCF7, 48 h. Put shortly: as §1
The subject of another test is COLO 205. The test is described as follows: Cytotoxicity against human COLO205 cells after 48 hrs by MTT assay. The class given is functional, cell-based. The note with it: COLO 205, 48 h. Put shortly: as §1
A further test concerns SK-OV-3. The experiment in a line: Cytotoxicity against human SKOV3 cells after 48 hrs by MTT assay. The class given is functional, cell-based. The note with it: SK-OV-3, 48 h. Summed up:
as §1

Test [2] in a line: Cytotoxicity against human Hep3B cells after 48 hrs by MTT assay. In kind it is functional, cell-based, Hep 3B2. Put shortly: (§2)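 Detroit 551 normal skin cells and Hep 3B hepatoma cells grown in DMEM with 10% FBS, penicillin/streptomycin and 1% L-glutamine at 37 °C, 5% CO2. Log-phase cells treated with vehicle or a range of concentrations for 48 h. MTT reduction read at 570 nm. IC50 (50% proliferation inhibition) taken from 3 independent experiments.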

Test [3] in a line: Cytotoxicity against human 2774 cells after 48 hrs by MTT assay. In kind it is functional, cell-based.
The next test has as its system Detroit 551. The test is described as follows: Cytotoxicity against human Detroit 551 cells after 48 hrs by MTT assay. The conditions noted are these: Detroit 551, 48 h. The class given is cell-based. Put shortly:
as §2

For the compound `COc1cccc(OC)c1-c1cc(=O)[nH]c2cc3c(cc12)OCO3`, the IC50 with HL-60 was greater than 100 µM; in [1] it was greater than 100 µM; in the test on A498, greater than 50 µM; in the test on MCF7, 29.8 µM; in the test on COLO 205, greater than 50 µM; in the test on SK-OV-3, greater than 30 µM. Moreover, the IC50 in test [2] is greater than 100 µM; in test [3] it was greater than 30 µM; in the test with Detroit 551, greater than 100 µM.

For `O=c1cc(-c2cccc(F)c2)c2cc3c(cc2[nH]1)OCO3`, the IC50 in the test with HL-60 is greater than 20 µM; in test [1], greater than 20 µM; in the test with A498, greater than 50 µM; with MCF7 it was greater than 30 µM; in the test on COLO 205, greater than 50 µM; in the test on SK-OV-3 it was greater than 30 µM. The half-maximal inhibitory concentration (IC50) was greater than 20 µM in [2], 24.5 µM in test [3] and greater than 20 µM in the test on Detroit 551.

As for `COc1cc(OC)c(-c2cc(=O)[nH]c3cc4c(cc23)OCO4)c(OC)c1`, the IC50 is 75 µM in the test with HL-60; 67.6 µM in [1]; greater than 50 µM in the test with A498; 21 µM in the test on MCF7; 37.4 µM in the test on COLO 205; greater than 30 µM in the test with SK-OV-3. In addition, the IC50 in [2] was greater than 100 µM; in [3], greater than 30 µM; in the test with Detroit 551, greater than 100 µM.

Regarding `O=c1cc(-c2ccc(F)cc2)c2cc3c(cc2[nH]1)OCO3`, the IC50 in the test with HL-60 is greater than 60 µM; in test [1] it was greater than 20 µM; in the test with A498, greater than 50 µM; in the test with MCF7, greater than 30 µM; with COLO 205 it was greater than 50 µM; in the test on SK-OV-3, greater than 30 µM. Also, the values for the IC50 (in test [2]; in [3]; in the test with Detroit 551) were greater than 20 µM, 17.6 µM and greater than 20 µM, respectively.

As for `COc1cccc(-c2cc(=O)[nH]c3cc4c(cc23)OCO4)c1`, the IC50 with HL-60 was greater than 10 µM; in [1] it was greater than 10 µM; in the test on A498, greater than 50 µM; in the test with MCF7, 14.9 µM; with COLO 205, 39.6 µM; in the test on SK-OV-3 it was 24.6 µM. Moreover, the IC50 in [2] is greater than 10 µM; in [3], 15.6 µM; in the test with Detroit 551 it was greater than 10 µM.

Regarding `O=c1cc(-c2ccccc2)c2cc3c(cc2[nH]1)OCO3`, the 50% inhibitory concentration (IC50) is greater than 50 µM with HL-60; greater than 50 µM in test [1]; 42.7 µM in the test with A498; 18.5 µM in the test on MCF7; greater than 50 µM in the test with COLO 205; greater than 30 µM in the test on SK-OV-3. The figures for the IC50 (in [2]; in [3]; with Detroit 551) were greater than 50 µM, greater than 30 µM and greater than 50 µM, respectively.

`COc1cc(OC)cc(-c2cc(=O)[nH]c3cc4c(cc23)OCO4)c1`: the IC50 was 2.9 µM in the test on HL-60; greater than 10 µM in [1]; 11.7 µM in the test with A498; greater than 30 µM with MCF7; greater than 50 µM in the test on COLO 205; greater than 30 µM in the test with SK-OV-3. The values for the IC50 (in test [2]; in test [3]; in the test with Detroit 551) were greater than 10 µM, 8.3 µM and greater than 10 µM, respectively.

Consider `COc1ccc(-c2cc(=O)[nH]c3cc4c(cc23)OCO4)cc1OC`, for which the IC50 in the test with HL-60 came to 4.1 µM; in [1] it was 14.4 µM; with A498, 25.6 µM; in the test on MCF7, 14.3 µM; in the test on COLO 205, 16.8 µM; in the test on SK-OV-3, 6.4 µM. Also, the IC50 is 14.6 µM in test [2], 6.6 µM in test [3] and 23.6 µM in the test with Detroit 551.

For `COc1cc(-c2cc(=O)[nH]c3cc4c(cc23)OCO4)cc(OC)c1OC`, the IC50 in the test on HL-60 is 2.3 µM; in [1], 7.6 µM; with A498, greater than 50 µM; in the test on MCF7, 4.5 µM; in the test on COLO 205, greater than 50 µM; in the test with SK-OV-3, 0.93 µM. For the same compound, the IC50 is 5 µM in test [2], 2.1 µM in [3] and greater than 25 µM in the test on Detroit 551.

In the case of `COc1ccc(OC)c(-c2cc(=O)[nH]c3cc4c(cc23)OCO4)c1`, the IC50 in the test with HL-60 came to 3.5 µM; in [1] it was 10 µM; with A498 it was 28.9 µM; with MCF7 it was 3.7 µM; in the test on COLO 205, 6.1 µM; with SK-OV-3 it was 20 µM. Also, the IC50 in test [2] is 10 µM; in [3] it was 6.5 µM; with Detroit 551, greater than 100 µM.

Consider `COc1cc([C@@H]2c3cc4c(cc3[C@@H](O[C@@H]3O[C@@H]5CO[C@@H](C)O[C@H]5[C@H](O)[C@H]3O)[C@H]3COC(=O)[C@H]23)OCO4)cc(OC)c1O` [ETOPOSIDE], for which the IC50 amounted to 5.48 µM in the test with HL-60 and 1 µM in test [1].

With `O=c1cc(-c2ccccc2F)c2cc3c(cc2[nH]1)OCO3`, the IC50 was greater than 100 µM with HL-60; greater than 100 µM in [1]; greater than 50 µM in the test with A498; greater than 30 µM in the test on MCF7; greater than 50 µM with COLO 205; greater than 30 µM in the test on SK-OV-3. For the same compound, the IC50 is greater than 100 µM in [2], 26.4 µM in test [3] and greater than 100 µM in the test with Detroit 551.

Consider `O=c1[nH]cc(F)c(=O)[nH]1` [FLUOROURACIL], for which the figures for the IC50 (with HL-60; in test [1]) were 22.3 µM and 26.7 µM, respectively.

Turning to `COc1ccc(-c2cc(=O)[nH]c3cc4c(cc23)OCO4)cc1`, the IC50 in the test on HL-60 is greater than 20 µM; in [1] it was greater than 20 µM; in the test on A498 it was greater than 25 µM; with MCF7 it was greater than 30 µM; in the test on COLO 205, greater than 50 µM; with SK-OV-3 it was 26.8 µM. The figures for the IC50 (in [2]; in test [3]; in the test with Detroit 551) were greater than 20 µM, greater than 30 µM and greater than 20 µM, respectively.

Take `COc1ccccc1-c1cc(=O)[nH]c2cc3c(cc12)OCO3`: the half-maximal inhibitory concentration (IC50) was 10 µM with HL-60; greater than 25 µM in test [1]; 9.8 µM in the test on A498; 27.1 µM with MCF7; 18.1 µM in the test with COLO 205; 26.6 µM with SK-OV-3. Further, the IC50 was 23.3 µM in test [2], 18.8 µM in test [3] and greater than 25 µM in the test with Detroit 551.
